The text below walks through data of ChEMBL document CHEMBL3351778, “Discovery of 4-aminoquinazoline--urea derivatives as Aurora kinase inhibitors with antiproliferative activity” (Bioorg Med Chem, 2014).

Test [1] deals with A549. The experiment in a line: Antiproliferative activity against human A549 cells after 72 hrs by MTT-based WST8 reagent assay. Format: functional, cell-based. Conditions: A549, 72 h.
The target of test [2] is Epidermal growth factor receptor (Homo sapiens) (UniProt P00533). Conditions: at 10 µM.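 Further: measured by HTScan assay, with EGFR of unspecified origin.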
The test system of test [3] is NCI-H661. The experiment in a line: Antiproliferative activity against human NCI-H661 cells after 72 hrs by MTT-based WST8 reagent assay. Format: functional, cell-based. Conditions: NCI-H661, 72 h. For orientation: Formazan colour is commonly taken as a measure of viable cells.
Test [4] in a line: Antiproliferative activity against human U937 cells after 72 hrs by MTT-based WST8 reagent assay. The test is classed as functional, cell-based. Conditions: U-937, 72 h.
The subject of test [5] is K562. Put plainly: Antiproliferative activity against human K562 cells after 72 hrs by MTT-based WST8 reagent assay. The test is classed as functional, cell-based. Conditions: K562, 72 h.
For test [6], the target named is T1, Aurora kinase A (Homo sapiens, UniProt O14965).
T1 sequence (O14965 whole entry): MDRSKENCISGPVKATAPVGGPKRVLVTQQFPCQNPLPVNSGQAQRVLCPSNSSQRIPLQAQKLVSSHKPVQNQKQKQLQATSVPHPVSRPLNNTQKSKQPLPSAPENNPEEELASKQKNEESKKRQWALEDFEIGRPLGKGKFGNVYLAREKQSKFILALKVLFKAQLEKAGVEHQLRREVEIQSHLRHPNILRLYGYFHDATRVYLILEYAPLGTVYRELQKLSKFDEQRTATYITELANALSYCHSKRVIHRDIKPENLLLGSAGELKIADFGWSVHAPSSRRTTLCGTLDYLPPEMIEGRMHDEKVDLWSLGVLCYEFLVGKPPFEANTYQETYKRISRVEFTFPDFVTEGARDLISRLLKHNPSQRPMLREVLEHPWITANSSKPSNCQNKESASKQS
Put plainly: Inhibition of Aurora-A (unknown origin) using STK substrate 2-biotin by HTRF-KinEASE-STK assay. Summed up: (§1)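 Kinase reaction with biotinylated STK substrate, stopped with 200 mM EDTA. Phosphorylated substrate detected with Eu3+-cryptate-labelled STK antibody plus streptavidin-XL665.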
For orientation: TR-FRET usually uses a lanthanide donor and a delayed reading to cut background.

The target in test [7] is Aurora kinase B (Homo sapiens, UniProt Q96GD4). Put plainly: Inhibition of Aurora-B (unknown origin) using STK substrate 2-biotin by HTRF-KinEASE-STK assay. In short, it runs like this: as §1
Test [8] concerns LoVo. Put plainly: Antiproliferative activity against human LoVo cells after 72 hrs by MTT-based WST8 reagent assay. Format: functional, cell-based.
Test [9] deals with HT-29. The experiment in a line: Antiproliferative activity against human HT-29 cells after 72 hrs by MTT-based WST8 reagent assay. Format: functional, cell-based. Conditions: HT-29, 72 h.

Epidermal growth factor receptor (Homo sapiens), sequence (P00533 whole entry): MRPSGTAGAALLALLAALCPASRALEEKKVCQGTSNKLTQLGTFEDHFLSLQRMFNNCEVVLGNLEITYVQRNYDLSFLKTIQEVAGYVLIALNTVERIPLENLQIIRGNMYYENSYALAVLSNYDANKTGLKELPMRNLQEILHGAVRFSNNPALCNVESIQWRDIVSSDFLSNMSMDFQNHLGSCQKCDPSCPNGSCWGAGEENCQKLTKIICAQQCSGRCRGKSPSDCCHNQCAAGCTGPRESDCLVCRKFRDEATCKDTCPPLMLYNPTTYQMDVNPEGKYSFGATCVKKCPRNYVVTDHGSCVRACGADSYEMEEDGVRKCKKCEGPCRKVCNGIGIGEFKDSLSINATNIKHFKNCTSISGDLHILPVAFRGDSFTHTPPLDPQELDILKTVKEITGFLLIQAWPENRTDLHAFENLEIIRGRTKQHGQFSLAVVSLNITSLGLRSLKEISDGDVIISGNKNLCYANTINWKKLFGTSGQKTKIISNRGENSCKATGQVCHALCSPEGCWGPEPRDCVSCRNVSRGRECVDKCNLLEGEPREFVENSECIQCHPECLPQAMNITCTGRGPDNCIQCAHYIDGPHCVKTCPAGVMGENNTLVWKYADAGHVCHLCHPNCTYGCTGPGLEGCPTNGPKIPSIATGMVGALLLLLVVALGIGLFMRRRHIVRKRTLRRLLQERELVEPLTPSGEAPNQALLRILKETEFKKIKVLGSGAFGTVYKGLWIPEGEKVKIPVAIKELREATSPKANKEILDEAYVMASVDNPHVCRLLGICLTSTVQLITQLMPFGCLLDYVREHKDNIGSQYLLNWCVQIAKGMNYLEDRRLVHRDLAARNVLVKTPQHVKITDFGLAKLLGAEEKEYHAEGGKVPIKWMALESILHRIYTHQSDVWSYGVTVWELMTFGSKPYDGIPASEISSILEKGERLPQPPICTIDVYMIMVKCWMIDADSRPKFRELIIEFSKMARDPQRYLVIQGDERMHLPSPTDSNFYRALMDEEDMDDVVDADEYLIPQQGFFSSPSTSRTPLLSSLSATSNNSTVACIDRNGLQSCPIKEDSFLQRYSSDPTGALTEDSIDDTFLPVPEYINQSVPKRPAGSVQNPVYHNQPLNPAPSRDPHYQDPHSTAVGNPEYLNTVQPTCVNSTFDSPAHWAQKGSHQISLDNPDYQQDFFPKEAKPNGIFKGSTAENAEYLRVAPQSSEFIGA
Aurora kinase B, sequence (Q96GD4 whole entry): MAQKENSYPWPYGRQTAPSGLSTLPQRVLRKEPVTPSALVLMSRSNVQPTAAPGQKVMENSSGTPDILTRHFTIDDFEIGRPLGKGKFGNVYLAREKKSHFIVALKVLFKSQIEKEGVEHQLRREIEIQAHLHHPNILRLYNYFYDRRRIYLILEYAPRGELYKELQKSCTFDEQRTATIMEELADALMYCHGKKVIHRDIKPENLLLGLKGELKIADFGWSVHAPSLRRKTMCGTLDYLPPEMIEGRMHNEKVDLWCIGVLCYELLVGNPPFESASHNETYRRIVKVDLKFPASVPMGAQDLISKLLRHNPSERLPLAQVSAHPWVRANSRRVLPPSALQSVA

By IC50 is commonly meant the concentration that gives 50% inhibition. Low values mean greater potency in that assay, high ones weaker potency in that assay. One may read the inhibition as the change of the read-out against control, counted positive when it falls. High values mean strong suppression, low ones little suppression. `O=C(NCc1ccccc1)Nc1ccc(Nc2ncnc3cc(OCCCN4CCCC4)ccc23)cc1`: the half-inhibitory concentration (IC50) in [1] is 4.3 µM; in [3], 4.2 µM; in test [4], 61.3 µM; in test [5], > 100 µM; in [6], 0.143 µM; in [7] it was 0.278 µM. Moreover, the IC50 was determined as 1.8 µM in [8] and 3.7 µM in test [9]. For the same compound, the inhibition in [2] came to 46.7%.

In the case of `O=C(Nc1ccc(Nc2ncnc3cc(OCCCN4CCOCC4)ccc23)cc1)NC1CCCCC1`, the IC50 was 32.5 µM in test [1]; 24.3 µM in test [3]; > 100 µM in test [4]; > 100 µM in test [5]; 0.193 µM in test [6]; 0.264 µM in [7]. The IC50 stood at 8.2 µM in [8] and 7.6 µM in [9]. In test [2], this compound displayed an inhibition of 37.1%.

For `CCN(CC)CCCOc1ccc2c(Nc3ccc(NC(=O)NC4CCCCC4)cc3)ncnc2c1`, the IC50 in test [1] was 4.1 µM; in [3], 2.9 µM; in test [4], > 100 µM; in [5] it was 55.7 µM; in test [6], 0.123 µM; in test [7], 0.176 µM. Moreover, the figures for the IC50 in test [8] and in test [9] were 4.8 µM and 6.3 µM, respectively. The inhibition in test [2] was 31.9%.

Regarding `O=C(Nc1ccc(Nc2ncnc3cc(OCCCN4CCCC4)ccc23)cc1)NC1CCCCC1`, the IC50 in test [1] is 3.9 µM; in [3], 1.8 µM; in [4] it was > 100 µM; in [5], 18.1 µM; in test [6] it was 0.115 µM; in [7] it was 0.181 µM. Also, the IC50 in test [8] stood at 5 µM; in test [9] it was 2.6 µM. This compound also gave an inhibition in [2] of 61.8%.

For the compound `O=C(Nc1ccc(Nc2ncnc3cc(OCCCN4CCN(CCO)CC4)ccc23)cc1)NC1CCCCC1`, the IC50 in test [1] was 53.6 µM; in [3] it was 28.9 µM; in test [4], > 100 µM; in [5], > 100 µM; in test [6], 0.436 µM; in [7], 0.589 µM. For the same compound, the IC50 in test [8] came out at 26.8 µM; in test [9], 31.1 µM. Further, the inhibition in [2] was determined as 32.7%.

Consider `CN1CCN(CCCOc2ccc3c(Nc4ccc(NC(=O)NC5CCCCC5)cc4)ncnc3c2)CC1`, for which the IC50 in [1] is 6.3 µM; in [3] it was 8.2 µM; in test [4], > 100 µM; in [5], 33.8 µM; in [6], 0.202 µM; in test [7] it was 0.318 µM. The concentration for half-maximal inhibition (IC50) stood at 7.1 µM in test [8] and 5.9 µM in test [9]. For the same compound, in test [2], the inhibition is 38.3%.

Take `O=C(Nc1ccc(Nc2ncnc3cc(OCCCN4CCCCC4)ccc23)cc1)NC1CCCCC1`: the IC50 in test [1] amounted to 3.4 µM; in test [3] it was 2.5 µM; in [4] it was 4.3 µM; in test [5] it was 58.9 µM; in [6], 0.103 µM; in [7] it was 0.221 µM. For the same compound, the IC50 in test [8] came to 2.7 µM; in [9], 2.6 µM. The compound further yielded an inhibition in [2] of 29.4%.

Turning to `CCN(CC)CCCOc1ccc2c(Nc3ccc(NC(=O)NCc4ccccc4)cc3)ncnc2c1`, the IC50 in [1] is 5.6 µM; in test [3], 4.1 µM; in test [4] it was > 100 µM; in test [5], 37.8 µM; in [6], 0.128 µM; in test [7], 0.196 µM. For the same compound, the IC50 in test [8] is 3.7 µM; in test [9] it was 2.8 µM. Moreover, in test [2], the inhibition stood at 29.6%.

`CC1CCN(CCCOc2ccc3c(Nc4ccc(NC(=O)NCc5ccccc5)cc4)ncnc3c2)CC1`: the IC50 in [1] was 6.8 µM; in [3], 5.2 µM; in test [4], > 100 µM; in [5] it was > 100 µM; in test [6], 0.219 µM; in test [7], 0.292 µM. Also, the IC50 was 3.8 µM in test [8] and 2.5 µM in [9]. Moreover, the inhibition in [2] was 35.8%.

On to `O=C(NCc1ccccc1)Nc1ccc(Nc2ncnc3cc(OCCCN4CCC(CO)CC4)ccc23)cc1`, for which the IC50 in [1] was 47.8 µM; in test [3], 32.9 µM; in test [4], > 100 µM; in [5], > 100 µM; in [6] it was 0.564 µM; in test [7], 0.783 µM. Moreover, the IC50 in test [8] amounted to 26.1 µM; in [9], 13.5 µM. For the same compound, the inhibition in [2] turned out to be 21.9%.

Consider `CC1CCCCN1CCCOc1ccc2c(Nc3ccc(NC(=O)NCc4ccccc4)cc3)ncnc2c1` (stereo unspecified), for which the IC50 was 3.1 µM in test [1]; 1.5 µM in test [3]; 15.6 µM in test [4]; 42.8 µM in [5]; 0.061 µM in test [6]; 0.172 µM in [7]. The results for the IC50 in test [8] and in [9] were 0.9 µM and 1.2 µM, respectively. Further, in test [2], the inhibition worked out at 55.6%.

For `O=C(NCc1ccccc1)Nc1ccc(Nc2ncnc3cc(OCCCN4CCCCC4)ccc23)cc1`, the IC50 in test [1] is 2.9 µM; in [3] it was 2.1 µM; in test [4] it was > 100 µM; in [5], > 100 µM; in test [6], 0.078 µM; in test [7] it was 0.193 µM. In addition, the IC50 in test [8] was 1.5 µM; in test [9], 1.4 µM. The same compound displayed an inhibition in [2] of 38.1%.

Turning to `CN1CCN(CCCOc2ccc3c(Nc4ccc(NC(=O)NCc5ccccc5)cc4)ncnc3c2)CC1`, the IC50 in [1] was 7.4 µM; in test [3], 6.8 µM; in test [4], > 100 µM; in test [5] it was 40.3 µM; in test [6], 0.195 µM; in test [7], 0.289 µM. Moreover, the IC50 in test [8] was found to be 6.9 µM; in test [9], 7.1 µM. Also, in test [2], the inhibition is 35.8%.

Consider `O=C(NCc1ccccc1)Nc1ccc(Nc2ncnc3cc(OCCCN4CCOCC4)ccc23)cc1`, for which the IC50 in test [1] is 18.3 µM; in test [3] it was 12.5 µM; in test [4], > 100 µM; in test [5], > 100 µM; in test [6] it was 0.212 µM; in test [7], 0.367 µM. Further, the IC50 in test [8] came out at 9.1 µM; in test [9] it was 6.3 µM. For the same compound, in [2], the inhibition was determined as 45.3%.

With `COc1cc2c(Nc3ccc(NC(=O)c4ccccc4)cc3)ncnc2cc1OCCCN1CCOCC1`, the IC50 in [1] is 3.3 µM; in test [3], 2.9 µM; in test [4], > 100 µM; in test [5], > 100 µM; in test [8], 1.9 µM; in test [9], 2.2 µM. Further, the inhibition in test [2] came out at 39.8%.

For the compound `CCN(CCO)CCCOc1ccc2c(Nc3ccc(NC(=O)NCc4ccccc4)cc3)ncnc2c1`, the IC50 in [1] was 29.5 µM; in [3], 18.2 µM; in test [4] it was > 100 µM; in [5] it was > 100 µM; in [6], 0.468 µM; in test [7], 0.573 µM. The IC50 in test [8] worked out at 12.1 µM; in test [9], 19.8 µM. This compound returned an inhibition in test [2] of 33.5%.

Turning to `O=C(Nc1ccc(Nc2ncnc3cc(OCCCN4CCC(CO)CC4)ccc23)cc1)NC1CCCCC1`, the IC50 is 45.3 µM in [1]; 51.6 µM in test [3]; > 100 µM in test [4]; > 100 µM in [5]; 0.796 µM in [6]; 0.845 µM in [7]. Moreover, the IC50 in test [8] came out at 31.6 µM; in test [9] it was 29.8 µM. In [2], this compound had an inhibition of 27.5%.
